Experimental data collected from several papers.
Lines come from different studies, so protocols differ.
Cell line: A-375
Effect on: cell growth or viability

CNc1cccc(Nc2nc(-c3ccncc3)nc3c2CNCC3)c1 has an IC50 of 35200 nM (MTT).
With C[C@H]1COCCN1c1nc(N2CCOC[C@@H]2C)c2ccc(-c3cccc(C(=O)NCCOCCOCCOCCONC(=O)c4ccc(F)c(F)c4Nc4ccc(I)cc4F)c3)nc2n1 the IC50 was 11600 nM (WST-1; 72 h).
CN1CCc2c(c3ccccc3n2Cc2ccc(C(=O)NO)cc2)C1 gave an IC50 of 14800 nM (CCK-8; 48 h).
With CN1CCC(NC2CCc3[nH]c4c(C(N)=O)ccc(-c5ccccc5Cl)c4c3C2)CC1 (stereo not drawn) the IC50 was 26.8 nM (96 h).
For COc1cc(C(=O)c2nc(-c3cccc4[nH]ccc34)c[nH]2)cc2c1OC=CO2, the IC50 was 11.5 nM (MTS; 72 h).
For CC(C)(C)c1cnc(CSc2cnc(NC(=O)C3CCN(C(=O)CCCCCCCN4Cc5cc6c(cc5C4)C(=O)N(C4CCC(=O)NC4=O)C6=O)CC3)s2)o1 (stereo not drawn), the IC50 was 83.3 nM (MTT).
The IC50 of COc1cccc(Nc2nc(-c3ccncc3)nc3c2CNCC3)c1 is reported as 37200 nM (MTT).
The IC50 of COc1cccc2c1C(=O)c1c(O)c3c(c(O)c1C2=O)C[C@@](O)(C(=O)CO)C[C@@H]3O[C@H]1C[C@H](N)[C@H](O)[C@H](C)O1 is reported as 32.9 nM (96 h).
CC(=O)O[C@H]1C(=O)[C@@]2(C)[C@H]([C@H](OC(=O)c3ccccc3)[C@]3(O)C[C@H](OC(=O)[C@H](O)[C@@H](NC(=O)c4ccccc4)c4ccccc4)C(C)=C1C3(C)C)[C@]1(OC(C)=O)CO[C@@H]1C[C@@H]2O has an IC50 of 3 nM (MTS; 72 h).
COc1ccc(-c2ccc3c(N4CCOC[C@@H]4C)nc(N4CCOC[C@@H]4C)nc3n2)cc1COC(=O)CCOCCOCCOCCONC(=O)c1ccc(F)c(F)c1Nc1ccc(I)cc1F has an IC50 of 204 nM (WST-1; 72 h).
Fc1ccccc1Nc1nc(-c2ccncc2)nc2c1CNCC2 gave an IC50 of over 100000 nM (MTT).
COc1cc(C(=O)c2nc(-c3cccc4[nH]cnc34)c[nH]2)cc(OC)c1OC has an IC50 of 19.7 nM (MTS; 72 h).
